# Key:
# [1] = system: HepG2; assay: Antiproliferative activity against human HepG2 cells after 48 hrs by SRB assay; type: functional, cell-based; conditions: HepG2, 48 h
# In short: (§1)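 SRB assay on cells in RPMI-1640 with 2 mM glutamine, 10% FBS and penicillin/streptomycin at 37 °C and 5% CO2. Seeded at 5000 cells/well and grown 24 h, then compounds added in triplicate (DMSO 0.5% final) for 48 h. Fixed with TCA at 4 °C for 1 h, stained with SRB, dye dissolved in 10 mM Tris pH 10.4, OD read at 515 nm. IC50 from nonlinear dose-response fit; experiments run at least twice.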
# [2] = Antiproliferative activity against human CNE2 cells after 48 hrs by SRB assay; type: functional, cell-based; conditions: CNE-2, 48 h; in short: as §1
# [3] = Inhibition of TNFalpha-induced NF-kappaB translocation in human A549 cells incubated at 37 degC for 30 mins by high content analysis based immunofluorescence assay; type: cell-based; conditions: A549, 0.5 h
# In short: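 A549 cells at 2000/well grown 24 h, then compound added in duplicate (DMSO 0.5% final) for 30 min at 37 °C. Stimulated with TNFα at 10 ng/mL final for 30 min, then fixed with 4% paraformaldehyde and permeabilized with Triton X-100. Stained with anti-p65 and DyLight 488 secondary plus Hoechst, imaged on ArrayScan. Nuclear minus cytoplasmic intensity, background-subtracted, given as % of TNFα-only control. IC50 from this; repeated at least twice.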
# [4] = system: SW480; assay: Antiproliferative activity against human SW480 cells after 48 hrs by SRB assay; type: functional, cell-based; conditions: SW480, 48 h; in short: as §1
# [5] = system: A549; assay: Antiproliferative activity against human A549 cells after 48 hrs by SRB assay; type: functional, cell-based; conditions: A549, 48 h; in short: as §1
# [6] = system: MCF7; assay: Antiproliferative activity against human MCF7 cells after 48 hrs by SRB assay; type: functional, cell-based; conditions: MCF7, 48 h; in short: as §1
# [7] = target: T1, RAC-alpha serine/threonine-protein kinase (Homo sapiens, UniProt P31749); assay: Inhibition of AKT1 by AKT1/PKBalpha KinEASE FP fluorescein green assay
# T1 sequence (P31749 whole entry): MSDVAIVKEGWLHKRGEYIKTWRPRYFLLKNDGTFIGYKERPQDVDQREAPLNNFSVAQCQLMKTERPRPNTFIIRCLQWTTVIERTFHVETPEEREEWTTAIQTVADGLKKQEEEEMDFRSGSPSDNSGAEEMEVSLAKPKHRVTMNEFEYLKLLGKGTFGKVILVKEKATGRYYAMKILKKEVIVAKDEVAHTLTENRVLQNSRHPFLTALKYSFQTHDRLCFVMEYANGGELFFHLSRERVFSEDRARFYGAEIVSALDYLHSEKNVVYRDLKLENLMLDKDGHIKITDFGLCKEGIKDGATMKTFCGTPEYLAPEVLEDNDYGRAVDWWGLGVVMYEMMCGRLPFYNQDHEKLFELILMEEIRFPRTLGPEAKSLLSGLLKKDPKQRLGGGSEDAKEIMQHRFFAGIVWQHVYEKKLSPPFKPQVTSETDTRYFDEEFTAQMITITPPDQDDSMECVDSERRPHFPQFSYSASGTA
# In short: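 Kinase reaction with Akt1 enzyme (amount giving 70% activity) and STK Substrate 3 (10 µM final) in 50 mM HEPES pH 7.2, 0.01% BSA, 5 mM MgCl2, 1 mM DTT, preincubated with compound 10 min at 25 °C. ATP (100 µM final) starts reaction, run 1 h at 25 °C. Stopped with phospho-STK tracer plus antibody, 6 h, then FP read (ex 470/em 530 nm). IC50 by nonlinear fit; triplicates, repeated twice.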
# [8] = target: T1, RAC-alpha serine/threonine-protein kinase; assay: Inhibition of AKT1-mediated GSK3beta phosphorylation in human A549 cells incubated for 12 hrs by Western blot; type: cell-based
# In short: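 A549 cells grown to 70% confluence, exposed 12 h to compound at 0.125–1.0 µM. Lysed in NP-40 buffer with protease inhibitors, then equal protein run on 10% SDS-PAGE and transferred to PVDF. Probed with anti-phospho-GSK3β (S9) at 1:1000 overnight at 4 °C, then HRP secondary at 1:5000.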
SMILES,IC50 [1] [nM],IC50 [3] [nM],IC50 [4] [nM],IC50 [5] [nM],IC50 [6] [nM],IC50 [7] [nM],inhibition [8],IC50 [2] [nM]
COc1cc(/C=C/C(=O)CC(=O)/C=C/c2ccc(O)c(OC)c2)ccc1O [CURCUMIN],20700,21400,10200,11600,15700,–,–,5760
COc1cc(OC)c(/C=C/C(=O)C(=Cc2cc(Br)c(O)c(OC)c2)C(=O)/C=C/c2c(OC)cc(OC)cc2OC)c(OC)c1,660,> 50000,1450,730,1460,–,–,1320
COc1cccc(/C=C/C(=O)C(=Cc2ccc(OC)c(OC)c2OC)C(=O)/C=C/c2cccc(OC)c2OC)c1OC,240,1630,560,260,380,–,–,410
COc1cccc(/C=C/C(=O)/C=C(O)/C=C/c2cccc(OC)c2OC)c1OC,12900,> 50000,12000,11500,> 50000,–,–,12800
COc1cc(C=C(C(=O)/C=C/c2cccc(OC)c2OC)C(=O)/C=C/c2cccc(OC)c2OC)cc(OC)c1O,210,2620,420,240,460,–,–,300
COc1cc(OC)c(/C=C/C(=O)C(=Cc2ccc(O)c(F)c2)C(=O)/C=C/c2c(OC)cc(OC)cc2OC)c(OC)c1,810,> 50000,1950,1060,3180,–,–,1580
COc1cc(OC)c(/C=C/C(=O)C(=Cc2cc(OC)c(O)c(OC)c2)C(=O)/C=C/c2c(OC)cc(OC)cc2OC)c(OC)c1,510,> 50000,980,340,1030,–,–,680
COc1ccc(/C=C/C(=O)/C=C(O)/C=C/c2ccc(OC)cc2OC)c(OC)c1,10400,> 50000,> 50000,44700,> 50000,–,–,> 50000
COc1cc(OC)c(C=C(C(=O)/C=C/c2cccc(OC)c2OC)C(=O)/C=C/c2cccc(OC)c2OC)c(OC)c1,300,> 50000,840,630,720,–,–,630
COc1cc(C=C(C(=O)/C=C/c2cccc(OC)c2OC)C(=O)/C=C/c2cccc(OC)c2OC)cc(Br)c1O,240,5530,260,200,360,–,–,220
COc1cc(OC)c(/C=C/C(=O)/C=C(O)/C=C/c2c(OC)cc(OC)cc2OC)c(OC)c1,16500,> 50000,> 50000,> 50000,> 50000,–,–,> 50000
COc1cccc(/C=C/C(=O)C(=Cc2cc(OC)c(OC)c(OC)c2)C(=O)/C=C/c2cccc(OC)c2OC)c1OC,220,1320,650,230,840,–,–,400
COc1cccc(/C=C/C(=O)C(=Cc2ccc(O)c(F)c2)C(=O)/C=C/c2cccc(OC)c2OC)c1OC,220,5250,330,200,300,–,–,260
COc1cccc(/C=C/C(=O)C(=Cc2ccc(F)cc2)C(=O)/C=C/c2cccc(OC)c2OC)c1OC,580,1720,1040,340,1830,–,–,610
COc1cccc(C=C(C(=O)/C=C/c2cccc(OC)c2OC)C(=O)/C=C/c2cccc(OC)c2OC)c1OC,230,2390,590,320,520,–,–,400
COc1ccc(OC)c(/C=C/C(=O)/C=C(O)/C=C/c2cc(OC)ccc2OC)c1,5560,> 50000,15600,16300,> 50000,–,–,14700

# Continued, in another order:
IC50 [1] [nM],IC50 [3] [nM],IC50 [4] [nM],IC50 [5] [nM],IC50 [6] [nM],IC50 [7] [nM],inhibition [8],SMILES,IC50 [2] [nM]
1760,23000,3350,2070,5450,–,–,COc1ccc(/C=C/C(=O)C(=Cc2ccc(O)c(F)c2)C(=O)/C=C/c2ccc(OC)cc2OC)c(OC)c1,2830
670,> 50000,1490,580,1880,–,–,COc1cc(OC)c(/C=C/C(=O)C(=Cc2ccc(O)c(OC)c2)C(=O)/C=C/c2c(OC)cc(OC)cc2OC)c(OC)c1,1350
320,3930,850,300,970,–,–,COc1ccc(/C=C/C(=O)C(=Cc2cc(OC)c(O)c(OC)c2)C(=O)/C=C/c2ccc(OC)cc2OC)c(OC)c1,850
1190,> 50000,1480,1090,2600,–,–,COc1ccc(/C=C/C(=O)C(=Cc2cc(Br)c(O)c(OC)c2)C(=O)/C=C/c2ccc(OC)cc2OC)c(OC)c1,1780
280,4190,490,220,580,5020,–,COc1ccc(OC)c(/C=C/C(=O)C(=Cc2cc(Br)c(O)c(OC)c2)C(=O)/C=C/c2cc(OC)ccc2OC)c1,420
200,1670,410,170,560,–,–,COc1ccc(C=C(C(=O)/C=C/c2cccc(OC)c2OC)C(=O)/C=C/c2cccc(OC)c2OC)cc1OC,280
470,1780,1120,390,990,–,–,COc1ccc(OC)c(/C=C/C(=O)C(=Cc2ccc(OC)c(O)c2)C(=O)/C=C/c2cc(OC)ccc2OC)c1,730
510,10400,1520,590,2140,–,–,COc1ccc(/C=C/C(=O)C(=Cc2ccc(O)c(OC)c2)C(=O)/C=C/c2ccc(OC)cc2OC)c(OC)c1,970
340,2650,410,190,400,–,–,COc1ccc(OC)c(/C=C/C(=O)C(=Cc2ccc(O)c(OC)c2)C(=O)/C=C/c2cc(OC)ccc2OC)c1,340
270,1260,320,270,310,–,–,COc1ccc(C=C(C(=O)/C=C/c2cccc(OC)c2OC)C(=O)/C=C/c2cccc(OC)c2OC)cc1O,220
210,950,500,190,430,–,–,COc1ccc(OC)c(/C=C/C(=O)C(=Cc2cc(OC)c(O)c(OC)c2)C(=O)/C=C/c2cc(OC)ccc2OC)c1,450
260,14400,560,400,850,–,–,COc1ccc(OC)c(/C=C/C(=O)C(=Cc2ccc(OC)c(OC)c2)C(=O)/C=C/c2cc(OC)ccc2OC)c1,550
220,3010,510,220,460,–,–,COc1ccc(OC)c(/C=C/C(=O)C(=Cc2ccc(O)c(F)c2)C(=O)/C=C/c2cc(OC)ccc2OC)c1,380
390,12300,1370,380,1600,1660,–,COc1ccc(/C=C/C(=O)C(=Cc2ccc(OC)c(O)c2)C(=O)/C=C/c2ccc(OC)cc2OC)c(OC)c1,760
200,1710,430,130,480,810,Dose-dependent effect,COc1cc(C=C(C(=O)/C=C/c2cccc(OC)c2OC)C(=O)/C=C/c2cccc(OC)c2OC)ccc1O,280
